Structures are written as SMILES. Calls of active or inactive are those of the source. Cut-off read from the data, not from the text of the source, unless noted: active = inhibition above about 30%; inactive = the rest.

Assay [1] can be described thus: Her2 expression decrease, cell viability multiplex – SKBR3 breast tumor cells, AlphaScreen, ATP viability, primary screen (AID 461;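 active = Her2 level under about 52% in both replicate screens, with viability over 70% of control, limit read from the data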;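 for Her2 level: lower value means less Her2 protein in the cells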;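 for viability: percent of carrier control wells set as 100% viability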). The note with it: SKBR3 Her2 protein level, 18-24 h, measured here: SKBR3 viability, ATP luminescence, at 10 µM.
The target of assay [2] is Receptor tyrosine-protein kinase erbB-2 (Homo sapiens) (UniProt P04626). The description is as above. The note with it: 18-24 h, at 10 µM, stronger effect = lower value.
Assay [3] can be described thus: reduced viability of SK-BR-3 breast cancer cells – cell-based, 24 h, human, pilot screen (AID 572;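 active = viability at or below 10% of carrier control in both of two separate runs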;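 note: compound exposure lasted between 18 and 24 h rather than exactly 24 h; 100% = carrier-treated control wells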). To be noted: SK-BR-3 viability, CellTiter-Glo luminescence, at 10 µM, stronger effect = lower value.
Assay [4] in a line: HUVEC growth inhibition – cell-based, human, primary screen (AID 575;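 active = viability at or below 30% in both replicate assays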;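 note: 100% = median of untreated cell wells with 0.1% DMSO on each plate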). To be noted: HUVEC proliferation, CellTiter-Glo luminescence, 72 h; at 10 µM; stronger effect = lower value. Put shortly:
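Test system: HUVEC primary cells. Quantity: 1250 endothelial cells in each well. Dosing: single-point 10 µM, DMSO 0.1% final. Incubation: 72 h treatment at 37 °C. Measured by: CTG luminescence. Control set: DMSO cell controls and MePR drug controls. Plate: collagen-coated 384-well format.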
On the technique in general: ATP-based viability assays read luminescence as a measure of living cells.

Assay [5] is described as follows: H69AR cell proliferation blockers – human, duplicate replicates, primary screen (AID 580;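 active = viability at or under a set limit in both replicates, limit being median viability minus 3 SD, cut at about 48% in these data, passing the limit was not always enough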;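 note: 100% = mean luminescence of untreated wells and 0% = no signal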). To be noted: H69AR lung tumor cells viability, ATP luminescence, 72 h; at 10 µM; stronger effect = lower value.
Assay [6] is described as follows: MRP1 drug-resistance reversers in H69AR cells – cell-based, doxorubicin co-treatment, pilot screen (AID 601;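 active = viability loss from added drug above about 55%, and viability with drug at most 40%, in both replicates, limit read from the data, passing the limit was not always enough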). To be noted: CellTiter-Glo, 72 h, at 10 µM; for differential viability (reversal): stronger effect = higher value.
Assay [7] in a line: yeast transport mutant growth inhibition pilot in 384-well plates, post-Golgi transport modulator project (AID 636; in the data active = inhibition above about 31%). To be noted: absorbance 615 nm, about 18 h, stronger effect = higher value.
A short description of assay [8]: growth suppression of yeast trafficking mutant, preliminary HTS, modulators of trafficking downstream of Golgi apparatus project, 1536-format plate, OD 615 nm (AID 637). To be noted: yeast transport mutant growth, absorbance 615 nm, 18 h; stronger effect = higher value.
Where [9] appears, read: H69AR cells + 2 uM doxorubicin, measured here: viability with 2 uM doxorubicin, stronger effect = lower value.
[10] abbreviates: H69AR cells, compound alone cytotoxicity.

Receptor tyrosine-protein kinase erbB-2 (Homo sapiens), sequence (P04626 whole entry, looked up): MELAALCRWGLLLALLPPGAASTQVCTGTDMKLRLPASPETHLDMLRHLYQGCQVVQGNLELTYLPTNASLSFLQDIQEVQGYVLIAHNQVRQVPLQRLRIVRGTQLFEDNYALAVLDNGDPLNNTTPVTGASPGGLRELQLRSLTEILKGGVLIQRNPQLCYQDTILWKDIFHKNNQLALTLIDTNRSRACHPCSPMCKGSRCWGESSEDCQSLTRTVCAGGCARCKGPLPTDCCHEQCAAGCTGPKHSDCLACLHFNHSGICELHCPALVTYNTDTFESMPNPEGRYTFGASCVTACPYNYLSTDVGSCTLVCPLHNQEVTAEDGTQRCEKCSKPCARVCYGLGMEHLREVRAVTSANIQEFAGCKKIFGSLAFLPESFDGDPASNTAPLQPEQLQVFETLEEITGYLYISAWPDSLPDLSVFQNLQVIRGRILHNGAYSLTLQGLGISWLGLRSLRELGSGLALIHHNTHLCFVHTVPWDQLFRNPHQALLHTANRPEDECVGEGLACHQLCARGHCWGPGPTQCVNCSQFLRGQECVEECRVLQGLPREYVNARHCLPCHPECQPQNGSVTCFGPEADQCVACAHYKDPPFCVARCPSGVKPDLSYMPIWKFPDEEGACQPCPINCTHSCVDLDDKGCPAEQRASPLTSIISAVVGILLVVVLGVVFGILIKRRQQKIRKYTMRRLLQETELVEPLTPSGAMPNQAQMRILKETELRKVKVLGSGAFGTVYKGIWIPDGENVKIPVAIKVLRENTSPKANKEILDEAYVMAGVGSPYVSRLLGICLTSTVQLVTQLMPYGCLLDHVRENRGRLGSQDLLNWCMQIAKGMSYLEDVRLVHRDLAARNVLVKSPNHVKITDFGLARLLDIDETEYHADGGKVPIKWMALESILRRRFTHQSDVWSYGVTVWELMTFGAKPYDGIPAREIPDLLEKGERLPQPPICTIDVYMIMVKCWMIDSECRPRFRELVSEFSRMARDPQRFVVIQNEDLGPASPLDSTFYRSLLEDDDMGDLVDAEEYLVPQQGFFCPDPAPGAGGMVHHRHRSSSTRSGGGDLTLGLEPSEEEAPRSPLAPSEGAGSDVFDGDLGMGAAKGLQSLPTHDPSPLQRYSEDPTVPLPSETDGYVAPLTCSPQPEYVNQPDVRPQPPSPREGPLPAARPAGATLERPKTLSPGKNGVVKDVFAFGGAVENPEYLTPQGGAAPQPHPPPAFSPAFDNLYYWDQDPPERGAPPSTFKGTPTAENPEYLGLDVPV

The term viability denotes a read-out of living cells in per cent, often relative to untreated cells. In general, inhibition refers to the drop in the measured response relative to a control, in per cent. On to `COc1ccc(-c2nnc(SCC(=O)N3CCCCC3)o2)cc1OC`, for which the viability in assay [1] was 104%; in assay [3], 104% (inactive); in assay [4], 88.7% (inactive); in assay [5] it was 97.5% (inactive); in assay [6] (setting [9]), 92.1%; in assay [6] (setting [10]), 97.5%. Also, the Her2 level in assay [2] is 104% (inactive). The differential viability (reversal) in assay [6] (H69AR cells + 2 uM doxorubicin) was 5.33% (inactive). The inhibition in assay [7] was -2.93% (inactive); in assay [8], -5.9% (inactive).

Take `Cc1cccc2cc(CN(Cc3nnnn3Cc3ccccc3)C3CCCC3)c(=O)[nH]c12`: the viability was 85% in assay [1]; 85% (inactive) in assay [3]; 89.3% (inactive) in assay [4]; 72.9% (inactive) in assay [5]; 41.7% in assay [6] (setting [9]); 72.9% in assay [6] (setting [10]). The Her2 level in assay [2] was 72.5% (inactive). The differential viability (reversal) in assay [6] (H69AR cells + 2 uM doxorubicin) was 31.2% (inactive). Besides, the inhibition in assay [7] is -1.18% (inactive); in assay [8], -4.55% (inactive).

In the case of `COc1ccc(CCNC(=O)C2CCN(C(=O)N(C)C)CC2)cc1OC`, the viability in assay [1] is 86.5%; in assay [3], 86.5% (inactive); in assay [4] it was 108% (inactive); in assay [5], 92.8% (inactive); in assay [6] (setting [9]) it was 91.2%; in assay [6] (setting [10]) it was 92.8%. The Her2 level in assay [2] is 117% (inactive). For the same molecule, in assay [6] (H69AR cells + 2 uM doxorubicin), the differential viability (reversal) was 1.61% (inactive). In addition, the inhibition is -2.05% (inactive) in assay [7] and -4.67% (inactive) in assay [8].

In the case of `CSC1=NCCN1C(=O)c1ccc(S(=O)(=O)N2CCCC2)cc1`, the viability was 111% in assay [1]; 111% (inactive) in assay [3]; 91.2% (inactive) in assay [4]; 91.3% (inactive) in assay [5]; 92.4% in assay [6] (setting [9]); 91.3% in assay [6] (setting [10]). In addition, the Her2 level in assay [2] was 107% (inactive). Besides, in assay [6] (H69AR cells + 2 uM doxorubicin), the differential viability (reversal) is -1.11% (inactive). In addition, the inhibition is 0.77% (inactive) in assay [7] and -3.17% (inactive) in assay [8].

`COc1cccc(C2C(C#N)=C(N)OC3=C2C(=O)CCC3)c1OC(=O)c1ccco1` (stereo not given): the viability was 106% in assay [1]; 106% (inactive) in assay [3]; 83.6% (inactive) in assay [4]; 99.7% (inactive) in assay [5]; 86.6% in assay [6] (setting [9]); 99.7% in assay [6] (setting [10]). In addition, the Her2 level in assay [2] is 84% (inactive). The differential viability (reversal) in assay [6] (H69AR cells + 2 uM doxorubicin) was 13.1% (inactive). The inhibition in assay [7] was -4.53% (inactive); in assay [8] it was 3.71% (inactive).

In the case of `O=c1c2c(nc3nc(COc4ccccc4)[nH]n13)CCC2`, the viability is 103% in assay [1]; 103% (inactive) in assay [3]; 99.5% (inactive) in assay [4]; 101% (inactive) in assay [5]; 90.2% in assay [6] (setting [9]); 101% in assay [6] (setting [10]). Further, in assay [2], the Her2 level is 103% (inactive). Further, in assay [6] (H69AR cells + 2 uM doxorubicin), the differential viability (reversal) was 10.9% (inactive). The inhibition is -4.8% (inactive) in assay [7] and 3.23% (inactive) in assay [8].

For the molecule `COC(=O)Nc1nc2c(C)cccc2s1`, the viability is 114% in assay [1]; 114% (inactive) in assay [3]; 56.1% (inactive) in assay [4]; 85.4% (inactive) in assay [5]; 73.5% in assay [6] (setting [9]); 85.4% in assay [6] (setting [10]). Further, in assay [2], the Her2 level is 88% (inactive). For the same molecule, the differential viability (reversal) in assay [6] (H69AR cells + 2 uM doxorubicin) was 11.9% (inactive). Moreover, the inhibition in assay [7] was 1.18% (inactive); in assay [8], 8.33% (inactive).

With `COc1ccc(NC(=O)Nc2cc(C)ccc2OC)cc1`, the viability in assay [1] is 101%; in assay [3] it was 101% (inactive); in assay [4], 96.1% (inactive); in assay [5], 93.6% (inactive); in assay [6] (setting [9]), 97.7%; in assay [6] (setting [10]) it was 93.6%. Also, the Her2 level in assay [2] is 109% (inactive). Further, the differential viability (reversal) in assay [6] (H69AR cells + 2 uM doxorubicin) was -4.12% (inactive). The values for the inhibition in assay [7] and in assay [8] were 1.18% (inactive) and -3.11% (inactive), respectively.

Regarding `Cc1c(C(=O)OC2CCCCC2)[nH]c2c1C(=O)CC(C)(C)C2`, the viability in assay [1] is 82.5%; in assay [3] it was 82.5% (inactive); in assay [4] it was 48.8% (inactive); in assay [5], 78.8% (inactive); in assay [6] (setting [9]), 82.5%; in assay [6] (setting [10]), 78.8%. For the same molecule, the Her2 level in assay [2] was 116% (inactive). Also, the differential viability (reversal) in assay [6] (H69AR cells + 2 uM doxorubicin) was -3.71% (inactive). In addition, the inhibition in assay [7] was -3.55% (inactive); in assay [8], -17.5% (inactive).

`O=C(/C=N/O)NCc1ccncc1`: the viability was 100% in assay [1]; 100% (inactive) in assay [3]; 102% (inactive) in assay [4]; 108% (inactive) in assay [5]; 100% in assay [6] (setting [9]); 108% in assay [6] (setting [10]). In addition, in assay [2], the Her2 level is 94.5% (inactive). The differential viability (reversal) in assay [6] (H69AR cells + 2 uM doxorubicin) is 7.88% (inactive). Besides, the results for the inhibition in assay [7] and in assay [8] were -1.43% (inactive) and -3.81% (inactive), respectively.

Regarding `CCCCOc1ccc(NC(=O)Cn2c(=O)ccc3c(C)cc(C)nc32)cc1`, the viability is 102% in assay [1]; 102% (inactive) in assay [3]; 94.1% (inactive) in assay [4]; 91.2% (inactive) in assay [5]; 79.5% in assay [6] (setting [9]); 91.2% in assay [6] (setting [10]). In assay [2], the Her2 level is 104% (inactive). For the same molecule, the differential viability (reversal) in assay [6] (H69AR cells + 2 uM doxorubicin) is 11.8% (inactive). The inhibition in assay [7] is -3.55% (inactive); in assay [8] it was -1.45% (inactive).

Take `CC(NC(=O)c1ccccc1NC(=O)c1ccco1)C(=O)O` (stereo not given): the viability in assay [1] was 106%; in assay [3], 106% (inactive); in assay [4], 89% (inactive); in assay [5], 86.7% (inactive); in assay [6] (setting [9]), 84.7%; in assay [6] (setting [10]), 86.7%. Besides, the Her2 level in assay [2] is 68% (inactive). In assay [6] (H69AR cells + 2 uM doxorubicin), the differential viability (reversal) was 2.01% (inactive). The inhibition is -2.63% (inactive) in assay [7] and 2.1% (inactive) in assay [8].

On to `O=C(CCC(=O)N(c1cccc(F)c1)C(C(=O)NC1CCCC1)c1ccncc1)Nc1cccnc1` (stereo not given), for which the viability in assay [1] was 100%; in assay [3], 100% (inactive); in assay [4], 97.1% (inactive); in assay [5] it was 91.7% (inactive); in assay [6] (setting [9]), 95.8%; in assay [6] (setting [10]), 91.7%. Besides, in assay [2], the Her2 level was 95.5% (inactive). In addition, in assay [6] (H69AR cells + 2 uM doxorubicin), the differential viability (reversal) is -4.02% (inactive). In addition, the inhibition in assay [7] is -0.8% (inactive); in assay [8], 2.74% (inactive).

Turning to `CN(c1ccccc1)S(=O)(=O)c1ccc(C(=O)OCC(=O)N2CCOCC2)cc1`, the viability in assay [1] was 106%; in assay [3], 106% (inactive); in assay [4], 106% (inactive); in assay [5] it was 111% (inactive); in assay [6] (setting [9]), 89.4%; in assay [6] (setting [10]), 111%. In assay [2], the Her2 level is 85.5% (inactive). Moreover, in assay [6] (H69AR cells + 2 uM doxorubicin), the differential viability (reversal) is 21.5% (inactive). Moreover, the results for the inhibition in assay [7] and in assay [8] were -5.41% (inactive) and 3.17% (inactive), respectively.
